# Test results: ChEMBL document CHEMBL1133743, “CCK peptides with combined features of hexa- and tetrapeptide CCK-A agonists” (J Med Chem, 2000)
# *1 amine or outer side, *2 acyl side, *3 side chain or, on linkers, in order; H or OH if unused. Where a SMILES comes first, the peptide text is derived from it. Side-chain parts run from the residue outwards. [ ]: non-standard residue; d: D form. The star is where a group is joined. NMeF = CN[C@@H](Cc1ccccc1)C(=O)O; NMeD = CN[C@@H](CC(=O)O)C(=O)O; NH(2-Me-phenyl) = Cc1ccccc1N*; X3 = O=C(/C=C/c1ccc(O)cc1)*; Nle = CCCC[C@H](N)C(=O)O; X1 = O=C(Cc1ccc(O)cc1)*; Boc = CC(C)(C)OC(=O)*; CO = O=C([*:1])[*:2]
# Experiments:
# [1] = biological target: T1, Cholecystokinin receptor type A (Rattus norvegicus, UniProt P30551); test: Inhibition of [125I]BH-CCK-8 binding to Cholecystokinin type A receptor of rat pancreatic tissue
# T1 sequence (P30551 whole entry): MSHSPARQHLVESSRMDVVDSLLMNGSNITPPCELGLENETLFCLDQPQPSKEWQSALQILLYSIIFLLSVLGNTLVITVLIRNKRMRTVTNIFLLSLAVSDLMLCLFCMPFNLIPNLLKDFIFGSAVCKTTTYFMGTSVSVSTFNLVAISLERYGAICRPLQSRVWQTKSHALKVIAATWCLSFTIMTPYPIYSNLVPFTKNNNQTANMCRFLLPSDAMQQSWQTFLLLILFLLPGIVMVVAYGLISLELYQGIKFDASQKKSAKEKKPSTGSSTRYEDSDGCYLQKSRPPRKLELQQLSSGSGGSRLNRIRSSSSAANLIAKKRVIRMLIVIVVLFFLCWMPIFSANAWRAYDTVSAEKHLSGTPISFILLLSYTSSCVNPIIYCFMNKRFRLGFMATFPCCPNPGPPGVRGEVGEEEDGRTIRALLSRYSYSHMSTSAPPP
# Procedure, shortened: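 Sprague–Dawley rat pancreas homogenized in 50 mM Tris pH 8.0 at 4 °C; washed membranes in 5 mM Tris (pH 7.4) with 5 mM MgCl2, 5 mM DTT, 2 mg/mL BSA, 0.14 mg/mL bacitracin.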
# Rattus norvegicus [2] = test: Ability of intraperitoneally administered compound, to inhibit food intake was measured 3 hr after feeding the rats.; type: functional; settings: ip
# Procedure, shortened: (§1)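 Male Sprague–Dawley rats (300–400 g), individually caged, 12 h light/dark cycle, trained ≥14 days to eat powdered chow during first 3 h of dark. Peptide or saline given ip in 0.5 mL 0.9% saline (pH 7.0–8.0) 10 min before food; cumulative intake read at 0.5 and 3 h in same experiment. Five doses, 10 rats/dose; ED50 by logistic fit.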
# Rattus norvegicus [3] = test: Ability of intraperitoneally administered compound, to inhibit food intake was measured 0.5 hr after feeding the rats.; type: functional; settings: ip; procedure, shortened: as §1
# [4] = biological target: T2, Gastrin/cholecystokinin type B receptor (Rattus norvegicus, UniProt P30553); test: Binding affinity towards Cholecystokinin type B receptor in rat cortex synaptosomes using [125I]BH-CCK-8 as radioligand; type: subcellular, Brain
# T2 sequence (P30553 whole entry): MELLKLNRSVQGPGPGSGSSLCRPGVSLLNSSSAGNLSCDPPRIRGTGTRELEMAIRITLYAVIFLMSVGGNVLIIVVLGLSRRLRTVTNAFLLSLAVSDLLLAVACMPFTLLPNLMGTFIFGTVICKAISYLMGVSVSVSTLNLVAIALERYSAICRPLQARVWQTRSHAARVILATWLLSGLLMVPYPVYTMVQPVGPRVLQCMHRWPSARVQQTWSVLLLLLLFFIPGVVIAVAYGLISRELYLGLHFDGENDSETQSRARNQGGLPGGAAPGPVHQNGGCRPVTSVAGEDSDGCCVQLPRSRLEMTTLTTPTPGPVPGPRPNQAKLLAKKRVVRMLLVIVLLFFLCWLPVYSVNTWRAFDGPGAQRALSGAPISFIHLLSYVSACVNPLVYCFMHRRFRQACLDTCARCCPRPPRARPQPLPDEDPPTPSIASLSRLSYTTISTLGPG
Structure (SMILES),Ki [1],ED50 (Rattus norvegicus [2]),ED50 (Rattus norvegicus [3]),Ki [4]
Cc1ccccc1NC(=O)NCCCC[C@H](NC(=O)[C@H](Cc1c[nH]c2ccccc12)NC(=O)OC(C)(C)C)C(=O)N[C@H](CC(=O)O)C(=O)N(C)[C@@H](Cc1ccccc1)C(N)=O,0.53 nM,–,–,–
Cc1ccccc1NC(=O)NCCCC[C@H](NC(=O)[C@H](Cc1c[nH]c2ccccc12)NC(=O)OC(C)(C)C)C(=O)N[C@@H](CC(=O)O)C(=O)N(C)[C@@H](Cc1ccccc1)C(N)=O,0.3 nM,3.2 µg/kg,0.9 µg/kg,–
CSCC[C@H](NC(=O)Cc1ccc(OS(=O)(=O)O)cc1)C(=O)NCC(=O)N[C@@H](Cc1c[nH]c2ccccc12)C(=O)N[C@@H](CCSC)C(=O)N[C@@H](CC(=O)O)C(=O)N(C)[C@@H](Cc1ccccc1)C(N)=O,0.98 nM,–,–,84 nM
CCCC[C@H](NC(=O)Cc1ccc(O)cc1)C(=O)NCC(=O)N[C@@H](Cc1c[nH]c2ccccc12)C(=O)N[C@@H](CCCC)C(=O)N[C@@H](CC(=O)O)C(=O)N(C)[C@@H](Cc1ccccc1)C(N)=O (X1-[Nle]GW[Nle]D[NMeF]-NH2),51 nM,–,–,–
CCCC[C@H](NC(=O)Cc1ccc(O)cc1)C(=O)NCC(=O)N[C@@H](Cc1c[nH]c2ccccc12)C(=O)N[C@@H](CCCCNC(=O)/C=C/c1ccc(O)cc1)C(=O)N[C@@H](CC(=O)O)C(=O)N(C)[C@@H](Cc1ccccc1)C(N)=O (X1-[Nle]GWK(X3)D[NMeF]-NH2),3.4 nM,–,–,36 nM
CCCC[C@H](NC(=O)Cc1ccc(O)cc1)C(=O)NCC(=O)N[C@@H](Cc1c[nH]c2ccccc12)C(=O)N[C@@H](CCCC)C(=O)N(C)[C@@H](CC(=O)O)C(=O)N[C@@H](Cc1ccccc1)C(N)=O (X1-[Nle]GW[Nle][NMeD]F-NH2),4.2 nM,13 µg/kg,3.8 µg/kg,960 nM
Cc1ccccc1NC(=O)NCCCC[C@H](NC(=O)[C@H](Cc1c[nH]c2ccccc12)NC(=O)OC(C)(C)C)C(=O)N[C@@H](CC(=O)O)C(=O)N[C@@H](Cc1ccccc1)C(N)=O (Boc-WK([CO-NH(2-Me-phenyl)])DF-NH2),8.1 nM,–,–,–
